High-throughput results (PubChem BioAssay)
The full list was thinned out, with hits kept by preference.
Ab BasE inh: BasE siderophore biosynthesis inhibition; inhibition, % (concentration not given with the values); AID 485350; 0.1% of 84,000 active; purified BasE, fluorescence polarization binding displacement; in the data active means inhibition above about 25%, passing the limit was not always enough;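 further: 0% = negative plate control signal and 100% = positive plate control signal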
LANA-nucl inh: inhibitors of KSHV LANA binding to nucleosomes; z-score (concentration not given with the values); 0.3% of 51,000 active; FITC-LANA1-23 / chicken nucleosome fluorescence polarization; stronger effect = lower value;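 active means both repeat wells score below -2 in polarization z-score versus plate sample wells, excluding overly bright wells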
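Material: Purified chicken nucleosomes with FITC-labelled LANA N-terminal peptide (1-23) | Reagent: 50 nM FITC-LANA1-23 probe | Medium: TEN-BT buffer, pH 7.5 | Times: 10–45 min incubation at room temperature | Detection: Fluorescence polarization | Replication: Duplicates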
* hit, by the source's call; x = no result shown; ! = a repeat was not active.

SMILES	Ab BasE inh	LANA-nucl inh
O=C(O)CC1S/C(=N/N=C/c2ccccc2)NC1=O (configuration not stated)	0	0.67
COc1cccn(CC(=O)NN)c1=O	3	x
COC(=O)c1sc2nc3c(c(C(F)(F)F)c2c1N)CN(C(C)=O)CC3	31	-8.1*
Cn1c(=O)c2nc3ccc(N=Cc4c(O)n(Cc5ccccc5)c(=O)[nH]c4=O)cc3nc2n(C)c1=O	18	-2.3*
O=C1CSc2sc(=S)sc2S1	28*	x
O=c1[nH]c(=O)c2nc3cc(C(F)(F)F)ccc3nc2[nH]1	13	-2.9*
Cc1cc(O)c(Cc2cc(Cl)c3cccnc3c2O)c(=O)o1	78*	x
Cc1cc2c(n1-c1ccc(C(=O)O)cc1)CCCC2	31*	0.84
O=C1NC2(CCCCC2)Nc2ccccc21	0	0.32
O=C1NC(c2ccc(F)cc2)(C(F)(F)F)C(=O)N1Cc1ccco1 (configuration not stated)	2	-0.98
O=C(Cn1cnc2ccccc21)OCc1ccc(Br)cc1	27*	x
O=C(Cc1nc2ccccc2s1)c1ccc(O)cc1O	22	x
CCOc1cc(/C=C/c2ccccc2OC)cc(=O)c2c(C)oc(C)c12	16	x
CCCCn1nc(C(=O)N(C)Cc2cc(Br)ccc2OC)ccc1=O	0	x
COc1ccc(N2CCN(C(=O)c3ccccc3OC)CC2)cc1	-3	-0.53
O=C(NC1CCS(=O)(=O)C1)C(c1ccccc1)c1ccccc1 (configuration not stated)	1	1.7
O=C(CCc1c[nH]c2ccccc12)OCc1nnc(-c2ccccc2)o1	2	-2.1*
O=C(CCN1C(=O)/C(=C\C=C\c2ccco2)SC1=S)Nc1ccc(C(=O)O)c(O)c1	33*	-0.23
CC(=O)Oc1ccc(C(=O)NC2CCSC2=O)cc1 (configuration not stated)	1	-0.29
O=C(NC1CCCC1)c1ccc(Nc2nc3ccccc3n3nnnc23)cc1	0	0.057
NC(=O)CC12CC3CC(C1)CC(CC(N)=O)(C3)C2	57*	1.3
COc1ccc(/C=C2\C(=O)N(c3ccccc3)N=C2C)cc1	0	0.44
Cc1c(OC(=O)c2ccco2)ccc2c3c(c(=O)oc12)CCC3	-2	x
COc1ccc(N2CCN(C(=O)c3ccc(-n4cnnc4)cc3Cl)CC2)cc1	3	-2*
O=c1[nH]nc2c3c(cccc13)-c1ccccc1-2	-3	1.9
SMILES	Ab BasE inh	LANA-nucl inh
COc1cc(/C=N/NC(=O)c2ccccc2-n2cccc2)ccc1O	2	x
CC(C)CC(C(=O)O)N1Cc2ccccc2C1=O (configuration not stated)	x	-0.58
CC(=O)OCCNc1cc(Cl)c2noc3c2c1C(=O)c1ccccc1-3	8	-3.7*
O=C(Cn1cc(/C=C2\NC(=S)N(c3ccccc3)C2=O)c2ccccc21)NCc1ccco1	13	-2.3*
COc1cc(/C=N/NC(=O)c2cc(C3CC3)[nH]n2)ccc1O	49*	0.33
COc1cccc2c1C(=O)c1c(O)c3c(c(O)c1C2=O)C[C@@](O)(C(=O)CO)C[C@@H]3OC1C[C@H](N)[C@H](O)[C@H](C)O1 (some centres not stated)	x	-7.5*
Cc1ccc2nc(NC(=O)C3CCCC3)sc2c1	-1	-0.85
Cc1nonc1NC(=O)CSc1ccccn1	57*	0.42
COc1cccc2c1C(=O)c1c(O)c3c(c(O)c1C2=O)C[C@@](O)(C(=O)CO)C[C@@H]3O[C@H]1C[C@H](N)[C@@H](O)[C@H](C)O1	x	-11
NC(c1ccccc1)c1ccccc1	-2	x
O=C(CC1SC(=O)NC1=O)Nc1ccccc1NC(=O)CC1SC(=O)NC1=O (configuration not stated)	1	0.052
CCOC(=O)C(=NC1CCS(=O)(=O)C1)NNc1cc(C(F)(F)F)ccc1Cl (configuration not stated)	5	x
Cn1nc(SCC(=O)NN)c(=O)n(C)c1=O	0	x
COc1cc(C(=O)OCC(=O)c2cc3c4c(c2)CC(=O)N4CCC3)ccc1OC(F)F	0	x
COc1cccc(-c2csc(-c3ccccn3)n2)c1	0	-1
Cc1ccc(C(=O)CSc2nc(C)cc(C)c2C#N)cc1	0	-1.4
O=C(CSc1ccccn1)Nc1ncccn1	6	-0.76
N#CC(C(=O)Nc1ccccc1)=C1Nc2ccccc2N1	31*	x
COc1ccc(S(=O)(=O)c2ccc(O)cc2)cc1	51*	0.13
O=C(Cc1ccccc1)OCc1nnc(-c2ccccc2)o1	-3	0.18
CC12CNCC(C)(CN(C(=O)CCC(=O)O)C1)C2=O	1	0.28
C=C(C)CC(Nc1ccccc1F)c1ccco1 (configuration not stated)	0	x
COc1cc2c(c(OC)c1OC)C(c1ccc(N(C)C)cc1)C1=C(CC(C)(C)CC1=O)N2 (configuration not stated)	0	0.096
N#CC1=C(N)C(C#N)(C#N)C(c2ccco2)C2CN(Cc3ccccc3)CC=C12 (configuration not stated)	28	-5.4*
COc1ccccc1OCC(=O)N1C(C)CCCC1C (configuration not stated)	0	0.077
SMILES	Ab BasE inh	LANA-nucl inh
CCN(C(=O)c1cccc(Cl)c1)C1CCCCC1	0	0.75
O=C1CC(=O)c2ccc3c4c(ccc1c24)C(=O)CC3=O	27*	-0.28
N#C/C(=C\c1ccc(-c2cc(C(F)(F)F)ccc2Cl)o1)C(=O)O	0	x
O=C(Nc1cccc(-n2cnnn2)c1)C1CC(=O)N(c2ccc3c(c2)OCCO3)C1 (configuration not stated)	1	x
COc1cc(C)c(NS(C)(=O)=O)cc1C(C)C	0	-0.92
O=C(Nc1cccc(-c2nn[nH]n2)c1)c1cccc(C(F)(F)F)c1	0	-0.21
Fc1ccc(-c2nc3n(n2)Cc2ccccc2-3)cc1	-2	1
Cc1ccccc1-c1noc(COC(=O)c2ccc(C#N)cc2)n1	-1	x
O=C(Nc1ccc2c(c1)oc1ccccc12)C1CCCO1 (configuration not stated)	0	-0.43
COCCn1c(SCC(=O)NCc2ccc3c(c2)OCO3)nnc1-c1c[nH]c2ccccc12	0	-2.2*
CCOc1ncccc1C(=O)NCc1ccc(S(N)(=O)=O)cc1	1	x
C=CCSC1=C(C#N)C(c2cccc(Cl)c2Cl)CC(=O)N1 (configuration not stated)	0	-0.1
CN=C(c1ccccc1)N1CCN(c2ccc(OC)cc2)CC1	3	x
CN1CCC(=CC(=O)O)CC1	0	0.03
CCCC1C2CN(Cc3ccccc3)CC=C2C(C#N)=C(N)C1(C#N)C#N (configuration not stated)	23	-4.6*
O=C(Nc1ccc(N2CCOCC2)cc1)Nc1ccc2nc(-c3ccco3)c(-c3ccco3)nc2c1	3	-0.67
O=C(NCCCO)Nc1ccc2nc(-c3ccco3)c(-c3ccco3)nc2c1	23	-3*
N#Cc1ccccc1Cn1cc(C=C2C(=O)NC(=O)NC2=O)c2ccccc21	5	-3.6*
CCN(CC)c1ccc(/C=C2\N=C(SC)SC2=O)cc1	9	-2.6*
CCN(Cc1nc2ccccc2c(=O)[nH]1)Cc1nc2cc(C(F)(F)F)ccc2c(=O)[nH]1	-1	x
